Laboratory results: ChEMBL document CHEMBL2046311, “Design, synthesis, and molecular hybrids of caudatin and cinnamic acids as novel anti-hepatitis B virus agents” (Eur J Med Chem, 2012)

What was measured:
[1] = Selectivity index, ratio of CC50 for human HepG2(2.2.15) cells to IC50 for Hepatitis B virus infected in human HepG2(2.2.15) cells assessed as inhibition of viral DNA replication; format: functional
How it was run: (§1)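 SI calculated as CC50 (MTT, HepG 2.2.15) divided by IC50 for the named read-out (HBV DNA by real-time PCR, or HBeAg or HBsAg secretion by ELISA), in the same cell line.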

[2] = system: Mus musculus; assay: Acute toxicity in Kunming mouse assessed as change in body weight at 50 mg/kg, po administered as single dose measured on day 14 (Rvb =28.5 g); format: organism-based; design: dose 50 mg/kg, route oral; conditions: in vivo
[3] = Selectivity index, ratio of CC50 for human HepG2(2.2.15) cells to IC50 for Hepatitis B virus infected in human HepG2(2.2.15) cells assessed as inhibition of viral e antigen secretion; format: functional; how it was run: as §1
[4] = system: Mus musculus; assay: Acute toxicity in Kunming mouse assessed as abnormality at 50 to 1250 mg/kg, po administered as single dose measured up to 14 days; format: organism-based; design: dose 50-1250 mg/kg, route oral; conditions: in vivo, 336 h
[5] = system: Mus musculus; assay: Acute toxicity in Kunming mouse assessed as change in body weight at 1250 mg/kg, po administered as single dose measured on day 7 (Rvb =26.3 g); format: organism-based; design: dose 1250 mg/kg, route oral; conditions: in vivo
[6] = Selectivity index, ratio of CC50 for human HepG2(2.2.15) cells to IC50 for Hepatitis B virus infected in human HepG2(2.2.15) cells assessed as inhibition of viral surface antigen secretion; format: functional; how it was run: as §1
[7] = system: Mus musculus; assay: Acute toxicity in Kunming mouse assessed as mortality at 1250 mg/kg, po administered as single dose measured up to 14 days; format: organism-based; design: dose 1250 mg/kg, route oral; conditions: in vivo, 336 h
[8] = Cytotoxicity against human HepG2(2.2.15) cells by modified-MTT assay; format: cell-based
How it was run: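 HepG 2.2.15 cells in RPMI-1640 with 10% fetal calf serum at 37 °C, 5% CO2. Compounds in DMSO, final DMSO below 2.5 μL/mL. Viability read by modified MTT method. CC50 is the mean of at least two experiments.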

[9] = system: Hepatitis B virus; assay: Antiviral activity against Hepatitis B virus infected in human HepG2(2.2.15) cells assessed as inhibition of viral e antigen secretion by ELISA; format: functional, organism-based
How it was run: (§2)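 HepG 2.2.15 cells in RPMI-1640 with 10% fetal calf serum at 37 °C, 5% CO2. Compounds dissolved in DMSO, culture DMSO below 2.5 μL/mL. Secreted HBeAg and HBsAg measured by ELISA. IC50 values are means of at least two experiments.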

[10] = system: Mus musculus; assay: Acute toxicity in Kunming mouse assessed as mortality at 50 mg/kg, po administered as single dose measured up to 14 days; format: organism-based; design: dose 50 mg/kg, route oral; conditions: in vivo, 336 h
[11] = system: Nucleic Acid; assay: Inhibition of X promoter transcriptional activity in HBV infected in human HepG2(2.2.15) cells transfected with pGL3 at 10 uM after 3 days by luciferase reporter gene assay relative to mock-treated control; format: cell-based; conditions: Hepatitis B virus
How it was run: (§3)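 HepG 2 cells transiently transfected by Lipofectamine 2000 with HBV promoter/enhancer firefly luciferase reporters in pGL3, with phRL-CMV Renilla luciferase as internal control. Cells split 24 h after transfection and cultured 3 days, then treated at 10 μM for 3 days. Dual-luciferase read-out in triplicate. Fold activity = treated/mock-treated activity.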

[12] = system: Mus musculus; assay: Acute toxicity in Kunming mouse assessed as change in body weight at 250 mg/kg, po administered as single dose measured on day 7 (Rvb =26.3 g); format: organism-based; design: dose 250 mg/kg, route oral; conditions: in vivo
[13] = system: Mus musculus; assay: Acute toxicity in Kunming mouse assessed as change in body weight at 50 mg/kg, po administered as single dose measured on day 7 (Rvb =26.3 g); format: organism-based; design: dose 50 mg/kg, route oral; conditions: in vivo
[14] = system: Mus musculus; assay: Acute toxicity in Kunming mouse assessed as change in body weight at 1250 mg/kg, po administered as single dose measured on day 14 (Rvb =28.5 g); format: organism-based; design: dose 1250 mg/kg, route oral; conditions: in vivo
[15] = system: Hepatitis B virus; assay: Antiviral activity against Hepatitis B virus infected in human HepG2(2.2.15) cells assessed as inhibition of viral surface antigen secretion by ELISA; format: functional, organism-based; how it was run: as §2
[16] = system: Nucleic Acid; assay: Increase of enhancer 1 transcriptional activity in HBV infected in human HepG2(2.2.15) cells transfected with pGL3 at 10 uM after 3 days by luciferase reporter gene assay relative to mock-treated control; format: cell-based; conditions: Hepatitis B virus; how it was run: as §3
[17] = system: Mus musculus; assay: Acute toxicity in Kunming mouse assessed as change in body weight at 250 mg/kg, po administered as single dose measured on day 14 (Rvb =28.5 g); format: organism-based; design: dose 250 mg/kg, route oral; conditions: in vivo
[18] = system: Mus musculus; assay: Acute toxicity in Kunming mouse assessed as mortality at 250 mg/kg, po administered as single dose measured up to 14 days; format: organism-based; design: dose 250 mg/kg, route oral; conditions: in vivo, 336 h
[19] = Cytotoxicity against human HepG2(2.2.15) cells assessed as cell viability at 10 uM after 48 hrs by MTT assay; format: cell-based; conditions: hepg2 2.2.15, 48 h
How it was run: (§4)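 Cell viability measured by MTT under the 10 μM luciferase reporter treatment conditions, at 48 h and 72 h.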

[20] = system: Mus musculus; assay: Acute toxicity in po dosed Kunming mouse; format: organism-based; conditions: in vivo
[21] = Cytotoxicity against human HepG2(2.2.15) cells assessed as cell viability at 10 uM after 72 hrs by MTT assay; format: cell-based; conditions: hepg2 2.2.15, 72 h; how it was run: as §4
[22] = system: Hepatitis B virus; assay: Antiviral activity against Hepatitis B virus infected in human HepG2(2.2.15) cells assessed as inhibition of viral DNA replication by PCR analysis; format: functional, organism-based
How it was run: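 HepG 2.2.15 cells grown in RPMI-1640 with 10% fetal calf serum, […] and penicillin/streptomycin at 37 °C, 5% CO2. Compounds added in DMSO, kept below 2.5 μL/mL. HBV DNA quantified by SYBR Green real-time PCR with HBV-specific primers spanning 541–591 bp. IC50 values are means of at least two experiments.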

COc1cc(/C=C/C(=O)O[C@H]2CC[C@@]3(C)C(=CC[C@]4(O)[C@@H]3C[C@@H](OC(=O)/C=C(\C)C(C)C)[C@@]3(C)[C@]4(O)CC[C@@]3(O)C(C)=O)C2)cc(OC)c1OC
Ratio CC50/IC50 [1]: >746.6
Activity [2]: 28.9%
Ratio CC50/IC50 [3]: >330
Activity [4]: Non-toxic
Activity [5]: 26.5%
Ratio CC50/IC50 [6]: >330
Activity [7]: Non-toxic
CC50 [8]: > 1820 µM
IC50 [9]: 5.52 µM
Activity [10]: Non-toxic
fold change (FC) [11]: 5.6
Activity [12]: 27.3%
Activity [13]: 26.7%
Activity [14]: 28.8%
IC50 [15]: 5.52 µM
fold change (FC) [16]: 9.4
Activity [17]: 29.8%
Activity [18]: Non-toxic
Activity [19]: 97.4%
LD50 [20]: 1250 mg/kg
Activity [21]: 85.6%
IC50 [22]: 2.44 µM

CC(=O)[C@]1(O)CC[C@@]2(O)[C@]1(C)[C@H](OC(=O)/C=C(\C)C(C)C)C[C@@H]1[C@@]3(C)CC[C@H](OC(=O)/C=C/c4ccc(F)c(C(F)(F)F)c4)CC3=CC[C@]12O
Ratio CC50/IC50 [1]: >149.2
Ratio CC50/IC50 [3]: >1.7
Ratio CC50/IC50 [6]: >18.6
CC50 [8]: > 1330 µM
IC50 [9]: 798 µM
IC50 [15]: 71.6 µM
IC50 [22]: 8.93 µM

CC(=O)[C@]1(O)CC[C@@]2(O)[C@]1(C)[C@H](OC(=O)/C=C(\C)C(C)C)C[C@@H]1[C@@]3(C)CC[C@H](OC(=O)/C=C/c4ccc(F)cc4)CC3=CC[C@]12O
Ratio CC50/IC50 [1]: >123.9
Ratio CC50/IC50 [3]: >32.6
Ratio CC50/IC50 [6]: >28.3
CC50 [8]: > 1290 µM
IC50 [9]: 39.5 µM
IC50 [15]: 45.6 µM
IC50 [22]: 10.4 µM

CC(=O)[C@]1(O)CC[C@@]2(O)[C@]1(C)[C@H](OC(=O)/C=C(\C)C(C)C)C[C@@H]1[C@@]3(C)CC[C@H](OC(=O)/C=C/c4ccc(Cl)cc4Cl)CC3=CC[C@]12O
Ratio CC50/IC50 [1]: >130.3
Ratio CC50/IC50 [3]: >1.6
Ratio CC50/IC50 [6]: >8.8
CC50 [8]: > 1890 µM
IC50 [9]: 1180 µM
IC50 [15]: 216 µM
IC50 [22]: 14.5 µM

CC(=O)[C@]1(O)CC[C@@]2(O)[C@]1(C)[C@H](OC(=O)/C=C(\C)C(C)C)C[C@@H]1[C@@]3(C)CC[C@H](OC(=O)/C=C/c4ccccc4C)CC3=CC[C@]12O
Ratio CC50/IC50 [1]: 190.4
Ratio CC50/IC50 [3]: 6
Ratio CC50/IC50 [6]: 16.9
CC50 [8]: 1370 µM
IC50 [9]: 230 µM
IC50 [15]: 81.1 µM
IC50 [22]: 7.2 µM

CC(=O)[C@]1(O)CC[C@@]2(O)[C@]1(C)[C@H](OC(=O)/C=C(\C)C(C)C)C[C@@H]1[C@@]3(C)CC[C@H](OC(=O)/C=C/c4ccc(Cl)c(Cl)c4)CC3=CC[C@]12O
Ratio CC50/IC50 [1]: >101.2
Ratio CC50/IC50 [3]: >1.5
Ratio CC50/IC50 [6]: >12.7
CC50 [8]: > 1420 µM
IC50 [9]: 949 µM
IC50 [15]: 112 µM
IC50 [22]: 14.1 µM

CC(=O)[C@]1(O)CC[C@@]2(O)[C@]1(C)[C@H](OC(=O)/C=C(\C)C(C)C)C[C@@H]1[C@@]3(C)CC[C@H](OC(=O)/C=C/c4ccc5c(c4)OCO5)CC3=CC[C@]12O
Ratio CC50/IC50 [1]: >256.7
Ratio CC50/IC50 [3]: >37.9
Ratio CC50/IC50 [6]: >176.7
CC50 [8]: > 1660 µM
IC50 [9]: 43.7 µM
IC50 [15]: 9.37 µM
IC50 [22]: 6.45 µM

COc1ccc(/C=C/C(=O)O[C@H]2CC[C@@]3(C)C(=CC[C@]4(O)[C@@H]3C[C@@H](OC(=O)/C=C(\C)C(C)C)[C@@]3(C)[C@]4(O)CC[C@@]3(O)C(C)=O)C2)cc1OC
Ratio CC50/IC50 [1]: >135.6
Ratio CC50/IC50 [3]: >18.8
Ratio CC50/IC50 [6]: >72.7
CC50 [8]: > 1600 µM
IC50 [9]: 85.2 µM
IC50 [15]: 22.1 µM
IC50 [22]: 11.8 µM

CC(=O)[C@]1(O)CC[C@@]2(O)[C@]1(C)[C@H](OC(=O)/C=C(\C)C(C)C)C[C@@H]1[C@@]3(C)CC[C@H](OC(=O)/C=C/c4ccccc4Cl)CC3=CC[C@]12O
Ratio CC50/IC50 [1]: >50.1
Ratio CC50/IC50 [3]: >2.1
Ratio CC50/IC50 [6]: >40.4
CC50 [8]: > 1150 µM
IC50 [9]: 550 µM
IC50 [15]: 28.4 µM
IC50 [22]: 22.9 µM

CC(=O)[C@]1(O)CC[C@@]2(O)[C@]1(C)[C@H](OC(=O)/C=C(\C)C(C)C)C[C@@H]1[C@@]3(C)CC[C@H](OC(=O)/C=C/c4ccc(F)c(F)c4)CC3=CC[C@]12O
Ratio CC50/IC50 [1]: >277
Ratio CC50/IC50 [3]: >18.7
Ratio CC50/IC50 [6]: >82.7
CC50 [8]: > 1290 µM
IC50 [9]: 69.2 µM
IC50 [15]: 15.6 µM
IC50 [22]: 4.66 µM
